Assay outcomes deposited in PubChem BioAssay by Broad Institute.
Only some compounds are listed: those with a hit (about 3.1% of all), similar ones and a draw of the others.
SIRT5 inh: SIRT5 desuccinylase inhibitors, primary screen, biochemical, fluorescence imaging, single point, set 5 | AID 652115, 2013 | inhibition, % at 15 µM | NAD-dependent protein deacylase sirtuin-5, mitochondrial (Homo sapiens), Q9NXA8 | Purified SirT5, succinyl-peptide AMC, trypsin-coupled fluorescence | 330,000 tested, 1.1% active; in the data active = inhibition above about 15%; inconclusive = no clear call, values can overlap the other calls
CFTR F508del cor: F508del CFTR correction, initial screen, CFBE line, single point; CFBE cells, YFP halide quenching; stimulated with forskolin plus potentiator P3; % fluorescence drop versus neutral controls; 350,000 tested, 0.36% active; activity (quench increase), % at 7.58 µM;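 active = mean added fluorescence quench of at least 8% versus neutral control, with both replicates also reaching 8%; inconclusive = only one of the mean or replicate conditions met; inactive = mean below 8% and not both replicates reaching 8%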;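 note: cells transiently co-express mutant CFTR-F508del with the halide-sensitive YFP; corrector assay measuring rescue of mutant channel to the surface after 24 h compound exposure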
S100A4 inh HTS: inhibitors of S100A4-myosin IIA peptide binding, primary screen, biochemical, fluorescence polarization, TAMRA-MyoIIA peptide; Protein S100-A4 (Homo sapiens), P26447; inhibition, % at 10.7 µM; 360,000 tested, 0.14% active; AID 652163, 2013;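 active = mean inhibition of at least 70% across replicates, with every replicate also reaching that level; inconclusive = mean inhibition reaches 70% but some replicates fall short; inactive = mean inhibition below 70%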
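Assay system: human S100A4 monomer with TAMRA-labelled myosin IIA peptide / Buffer or medium: Calcium-containing HEPES buffer, pH 7.2 / Reagent: TAMRA-labelled myosin IIA heavy-chain peptide probe, 5 nM / Compound: one dose per compound / Timing: polarization read 5 min after assay mix addition, stable 5–60 min / Benchmarks: neutral control DMSO, positive control TFP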
Ecoli rRNA inh: reduced GFP signal of wild-type E. coli, primary screen, bacterial rRNA inhibitor project, GFP/RFP fluorescence, OD600, single point; GFP signal change (wild-type ribosome), % (concentration not given with the values); 350,000 tested, 1.6% active; E. coli WT GFP vs humanized-ribosome RFP mutants, 24 h; hits give low values; DMSO median 0, no signal -100;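 active = significant combined selectivity score with lowered wild-type GFP, culture density cut under 30%, mutant RFP and density less affected; inactive = any of these conditions unmet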
ERAP1 inh: human ERAP1 aminopeptidase inhibitors, primary screen, biochemical, single point, plate reader; 340,000 tested, 0.15% active; recombinant ERAP1, Leu-AMC fluorescence, 60 min; inhibition, % at 10.7 µM; AID 652197, 2013; Endoplasmic reticulum aminopeptidase 1 (Homo sapiens), Q9NZ08;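 active = mean replicate inhibition of at least 30%, or all replicates individually reaching that 30% level; inactive = mean below 30% and not every replicate reaching it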
Target sequence (Q9NZ08 whole entry, looked up): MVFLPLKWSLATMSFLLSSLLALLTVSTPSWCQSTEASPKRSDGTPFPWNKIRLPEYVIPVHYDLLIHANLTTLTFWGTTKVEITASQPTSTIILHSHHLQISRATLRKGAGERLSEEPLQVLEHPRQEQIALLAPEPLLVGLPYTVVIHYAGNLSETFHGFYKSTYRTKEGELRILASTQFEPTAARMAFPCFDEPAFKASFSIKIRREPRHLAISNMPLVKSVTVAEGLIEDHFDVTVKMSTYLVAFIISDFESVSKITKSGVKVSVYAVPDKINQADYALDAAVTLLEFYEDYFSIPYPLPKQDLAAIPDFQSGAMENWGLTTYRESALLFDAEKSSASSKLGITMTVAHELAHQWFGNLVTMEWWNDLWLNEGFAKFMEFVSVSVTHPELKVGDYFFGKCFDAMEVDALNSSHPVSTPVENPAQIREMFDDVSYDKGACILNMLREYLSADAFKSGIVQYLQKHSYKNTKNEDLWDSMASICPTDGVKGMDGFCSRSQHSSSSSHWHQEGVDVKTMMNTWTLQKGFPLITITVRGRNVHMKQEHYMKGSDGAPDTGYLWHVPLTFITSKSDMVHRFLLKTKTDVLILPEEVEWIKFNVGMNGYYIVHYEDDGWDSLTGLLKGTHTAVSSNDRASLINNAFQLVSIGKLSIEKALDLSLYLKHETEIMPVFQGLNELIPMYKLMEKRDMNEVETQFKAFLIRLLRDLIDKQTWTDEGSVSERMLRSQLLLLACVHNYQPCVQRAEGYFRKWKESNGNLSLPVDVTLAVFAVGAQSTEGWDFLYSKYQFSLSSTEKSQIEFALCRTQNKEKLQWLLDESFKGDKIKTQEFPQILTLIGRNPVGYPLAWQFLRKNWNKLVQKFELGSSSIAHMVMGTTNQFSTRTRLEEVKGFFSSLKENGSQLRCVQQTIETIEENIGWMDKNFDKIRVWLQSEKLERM
Each line names hits and unclear results; the compound was inactive in the other large screens.

O=C(CSc1nnc2nnc3ccccc3n12)N1CCOCC1	Ecoli rRNA inh -25
CCCC(=O)Nc1ccc2c(c1)C(=O)N(C)[C@H]1CC[C@@H](CC(=O)Nc3cn(C)nc3C)O[C@H]1CO2	none
CC(C)CC#Cc1ccc2c(c1)O[C@@H](CN(C)S(=O)(=O)c1cccc(F)c1)[C@H](C)CN([C@H](C)CO)S2(=O)=O	SIRT5 inh 19
CC1(C)CC(=O)C=C(c2ccc(COC(=O)c3ccccc3)cc2)C1=O	Ecoli rRNA inh -20 (no result: ERAP1 inh)
CN1C(=O)c2cc(NS(C)(=O)=O)ccc2OC[C@H]2O[C@@H](CC(=O)NC3CCCCC3)CC[C@H]21	none (no result: CFTR F508del cor)
CCOc1cccc(CN2CCCC(N3CCN(c4cccc(Cl)c4)CC3)C2)c1O (stereo unspecified)	SIRT5 inh 69
CCOc1ccccc1OCCCC(=O)N1CCN(S(=O)(=O)c2ccc(Cl)cc2)CC1	none
COc1cc(/C=C2/SC(=S)N(Cc3ccccc3)C2=O)cc(Cl)c1O	CFTR F508del cor 8.1
C[C@@H]1CN([C@@H](C)CO)C(=O)c2ccccc2-c2ccccc2CO[C@H]1CN(C)S(=O)(=O)c1ccc(C(F)(F)F)cc1	none
O=C(c1cc2nc(-c3ccccc3)cc(C(F)(F)F)n2n1)N1CCCC1	SIRT5 inh 21 (no result: ERAP1 inh)
CN(C)CCCN(C(=O)c1ccc(C(=O)c2ccccc2)cc1)c1nc2c(F)cccc2s1	none
O=C(Cn1cc(C(=O)c2ccco2)c2ccccc21)Nc1ccccc1F	Ecoli rRNA inh -22
Clc1nc(Cl)c2ncn(-c3ccccc3)c2n1	Ecoli rRNA inh -17 (no result: SIRT5 inh)
COC(=O)C[C@H]1CC[C@H]2[C@@H](COc3ccc(NC(=O)c4cncs4)cc3C(=O)N2C)O1	none
O=C(O)c1ccc(CN(Cc2ccccc2)S(=O)(=O)c2ccc(Cl)cc2)cc1	none
O=C(C[C@@H]1C[C@H]2c3cc(NC(=O)C4CCC4)ccc3O[C@H]2[C@H](CO)O1)NCC(F)(F)F	none
C[C@@H]1CCCCO[C@@H](CN(C)Cc2ccc(Cl)c(Cl)c2)[C@H](C)CN([C@@H](C)CO)C(=O)c2cc(NS(=O)(=O)c3cccs3)ccc2O1	SIRT5 inh 25
COCCCNC(=O)CCn1c(=O)c2ccccc2n(Cc2cccc([N+](=O)[O-])c2)c1=O	SIRT5 inh 29 (no result: ERAP1 inh)
O=C(C[C@H]1C=C[C@H](NC(=O)c2cccnc2)[C@@H](CO)O1)NCCN1CCCCC1	none (no result: SIRT5 inh, S100A4 inh HTS, ERAP1 inh)
COC(=O)c1ccc(NC(=O)c2cccc(C)c2[N+](=O)[O-])cc1	Ecoli rRNA inh -22
Cc1cccc(-c2ccc([C@H]3[C@H](CO)N4CCCCN(S(=O)(=O)c5cccc(C)c5)C[C@@H]34)cc2)c1	SIRT5 inh 19
CC(=O)Nc1ccc(NC(=O)C2CCCN2C(=O)Nc2ccccc2[N+](=O)[O-])cc1 (stereo unspecified)	SIRT5 inh 20.5
O=C(Nc1ccc(-c2ccccc2)cc1)[C@@H]1[C@@H](CO)[C@@H]2Cn3c(cccc3=O)[C@H]1N2Cc1cncnc1	none
O=C(Nc1ccc(N2CCCC2)c(Cl)c1)c1cccs1	SIRT5 inh 67
COc1cc(C=O)ccc1OCc1cn(CC(=O)c2ccc(O)cc2)nn1	none (no result: SIRT5 inh)
CCCC(=O)Nc1ccc2c(c1)nc(CN1CCN(C(=O)OCC)CC1)n2CC	CFTR F508del cor 12
COCCN(C(=O)COC(=O)CNC(=O)c1cccs1)c1c(N)n(Cc2ccccc2)c(=O)[nH]c1=O	ERAP1 inh 35
O=C(C[C@@H]1C=C[C@@H](NC(=O)C2CCOCC2)[C@H](CO)O1)NCC1CCCCC1	none
C[C@@H]1CN([C@@H](C)CO)S(=O)(=O)c2ccc(C3=CCCCC3)cc2O[C@@H]1CN(C)C(=O)Cc1ccncc1	none
Cc1cccc(-c2ccc([C@H]3[C@@H](CO)N4CCCCN(S(=O)(=O)c5ccccc5F)C[C@H]34)cc2)c1	none (no result: SIRT5 inh, S100A4 inh HTS, ERAP1 inh)
O=C(c1cc2cc(F)ccc2[nH]1)N1CCN(Cc2ccc3c(c2)OCO3)CC1	Ecoli rRNA inh -39.8
Cc1cccc(-c2ccc([C@@H]3[C@@H](CO)N4CCCCN(C(=O)NC(C)C)C[C@@H]34)cc2)c1	none
COc1ccc(S(=O)(=O)N(C)C[C@H]2Oc3c(NC(=O)Nc4ccc5c(c4)OCO5)cccc3C(=O)N([C@@H](C)CO)C[C@@H]2C)cc1	none
O=C(O)c1ccc(S(=O)(=O)N(Cc2ccccc2)C2CCCCC2)cc1	SIRT5 inh 22
C[C@H]1CN([C@@H](C)CO)S(=O)(=O)c2ccc(/C=C/c3ccccc3)cc2O[C@H]1CN(C)C(=O)c1ccc2c(c1)OCO2	SIRT5 inh 22.4
C[C@H](CO)N1C[C@H](C)[C@@H](CN(C)Cc2cccnc2)Oc2ncc(-c3ccncc3)cc2C1=O	none
Oc1ccc(NC(=S)N=Nc2c(O)[nH]c3ccc(Br)cc23)cc1	Ecoli rRNA inh -23
O=C(Nc1ccccc1)Nc1nc(-c2ccccc2)cs1	none
CC(=O)c1ccc(OCc2cn(CC(=O)c3ccc(O)cc3)nn2)cc1	none (no result: SIRT5 inh)
CCOc1ccccc1/C=C/C(=O)c1ccc(Cl)cc1	Ecoli rRNA inh -26.9 (no result: SIRT5 inh, CFTR F508del cor)
CCNC(=O)c1ccc(CSc2nc3ccccc3s2)cc1	none
CN1CCN(C(=O)CCN2C(=O)/C(=C\c3ccc(F)cc3)SC2=S)CC1	none (no result: SIRT5 inh)
COC(c1ccccc1)c1nnc(CCC(=O)N(C)C(C2CC2)C2CC2)o1 (stereo unspecified)	SIRT5 inh 15
S=C1NCN(Cc2cccnc2)CN1Cc1ccccc1	none (no result: SIRT5 inh)
CN(CC(=O)Nc1cccc(S(=O)(=O)N2CCCC2)c1)CC(=O)Nc1ccc(F)c(F)c1F	CFTR F508del cor 19
O=C1CN(C(=O)COc2ccc(Cl)c(Cl)c2)c2ccccc2N1	none
O=C1Nc2ccccc2/C1=C\C(=O)c1ccccc1	Ecoli rRNA inh -19
C[C@@H]1CN([C@H](C)CO)C(=O)c2cccc(NS(=O)(=O)c3cn(C)cn3)c2O[C@@H]1CN(C)C(=O)Nc1ccc2c(c1)OCO2	none
COc1ccc(S(=O)(=O)N(C)C[C@H]2OCCCC[C@@H](C)Oc3ccc(NC(=O)Nc4ccc(F)cc4)cc3C(=O)N([C@@H](C)CO)C[C@@H]2C)cc1	SIRT5 inh 16
